Experimental data as given in ChEMBL document CHEMBL5303300, “EUbOPEN Chemogenomics Library - Multiplex” (2023).
Values joined by “and” are separate entries in the source; they are usually repeats but may differ in a detail not shown here. Equal entries are not always repeated.

Tested on: U2OS
Assay: Multiplex assay against U2OS
Assay type: toxicity, cell-based
Settings: human, number of replicates 2
Procedure, shortened: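 Compound was added to live cells that had been stained at seeding with Hoechst33342, BioTracker Green Microtubule Cytoskeleton Dye, MitoTracker Red and Annexin V Alexa Fluor 680, and imaging followed on a CQ1 microscope at 37°C and 5% CO2. CellPathfinder machine-learning gating divided cells into Hoechst high-intensity objects or normal cells, normal cells into healthy, pyknosed or fragmented nuclei, and pyknosed cells into mitotic or apoptotic. Tubulin, mitochondrial-mass and membrane-permeability phenotypes are per cents of healthy-nucleus cells.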

[1] = 12 h, 1 µM, compound concentration 1 uM
[2] = 12 h, 10 µM, compound concentration 10 uM
[3] = 24 h, 1 µM, compound concentration 1 uM
[4] = 24 h, 10 µM, compound concentration 10 uM
[5] = 48 h, 1 µM, compound concentration 1 uM
[6] = 48 h, 10 µM, compound concentration 10 uM

SMILES: CCc1cnn2c(NCc3ccc[n+]([O-])c3)cc(N3CCCCC3CCO)nc12 (configuration not stated)
- Population Apoptotic (%) [1]: 58% and 91%
- Population Healthy Nuclei (%) [1]: 22% and 40%
- Population Hoechst High Intensity Objects (%) [1]: 0%
- Population Membrane Permeable-Phenotype (%) [1]: 25% and 12%
- Population Mitochondria Different-Phenotype (%) [1]: 12% and 2%
- Population Normal (%) [1]: 100%
- Population Pyknosed Nuclei (%) [1]: 34% and 49%
- Population Tubulin-Different-Phenotype (%) [1]: 75% and 86%
- Population Apoptotic (%) [2]: 78% and 66%
- Population Fragmented Nuclei (%) [2]: 17% and 14%
- Population Healthy Nuclei (%) [2]: 40% and 47%
- Population Hoechst High Intensity Objects (%) [2]: 0%
- Population Mitochondria Different-Phenotype (%) [2]: 11% and 0%
- Population Mitotic Cells (%) [2]: 21% and 33%
- Population Normal (%) [2]: 100%
- Population Pyknosed Nuclei (%) [2]: 42% and 38%
- Population Tubulin-Different-Phenotype (%) [2]: 44% and 76%
- Population Apoptotic (%) [3]: 100%
- Population Healthy Nuclei (%) [3]: 20% and 30%
- Population Hoechst High Intensity Objects (%) [3]: 0% and 1%
- Population Membrane Permeable-Phenotype (%) [3]: 20% and 10%
- Population Mitotic Cells (%) [3]: 0%
- Population Normal (%) [3]: 100% and 98%
- Population Pyknosed Nuclei (%) [3]: 32% and 53%
- Population Tubulin-Different-Phenotype (%) [3]: 100% and 82%
- Population Apoptotic (%) [4]: 87% and 82%
- Population Fragmented Nuclei (%) [4]: 14% and 12%
- Population Healthy Nuclei (%) [4]: 34% and 33%
- Population Hoechst High Intensity Objects (%) [4]: 4% and 1%
- Population Membrane Permeable-Phenotype (%) [4]: 6% and 10%
- Population Mitochondria Different-Phenotype (%) [4]: 6% and 8%
- Population Mitotic Cells (%) [4]: 12% and 17%
- Population Normal (%) [4]: 95% and 98%
- Population Pyknosed Nuclei (%) [4]: 51% and 53%
- Population Tubulin-Different-Phenotype (%) [4]: 43% and 63%
- Population Apoptotic (%) [5]: 100% and 97%
- Population Healthy Nuclei (%) [5]: 25% and 16%
- Population Hoechst High Intensity Objects (%) [5]: 0% and 3%
- Population Membrane Permeable-Phenotype (%) [5]: 12% and 31%
- Population Mitochondria Different-Phenotype (%) [5]: 25% and 21%
- Population Mitotic Cells (%) [5]: 0% and 2%
- Population Normal (%) [5]: 100% and 96%
- Population Pyknosed Nuclei (%) [5]: 28% and 74%
- Population Tubulin-Different-Phenotype (%) [5]: 75% and 100%
- Population Apoptotic (%) [6]: 95% and 82%
- Population Fragmented Nuclei (%) [6]: 10% and 19%
- Population Healthy Nuclei (%) [6]: 18% and 11%
- Population Hoechst High Intensity Objects (%) [6]: 1%
- Population Mitochondria Different-Phenotype (%) [6]: 45% and 33%
- Population Normal (%) [6]: 98%
- Population Pyknosed Nuclei (%) [6]: 71% and 68%
- Population Tubulin-Different-Phenotype (%) [6]: 81% and 83%

SMILES: COc1cccc(Cn2cc(C(=O)Nc3ccc(C)c(S(=O)(=O)N4CCOCC4)c3)c(-c3ccc(C)cc3)n2)c1
- Population Apoptotic (%) [1]: 33% and 76%
- Population Healthy Nuclei (%) [1]: 46% and 76%
- Population Hoechst High Intensity Objects (%) [1]: 0%
- Population Membrane Permeable-Phenotype (%) [1]: 7% and 0%
- Population Mitochondria Different-Phenotype (%) [1]: 0% and 4%
- Population Mitotic Cells (%) [1]: 66% and 23%
- Population Normal (%) [1]: 100%
- Population Pyknosed Nuclei (%) [1]: 21% and 13%
- Population Tubulin-Different-Phenotype (%) [1]: 38% and 54%
- Population Apoptotic (%) [2]: 71% and 52%
- Population Healthy Nuclei (%) [2]: 45% and 79%
- Population Hoechst High Intensity Objects (%) [2]: 0%
- Population Membrane Permeable-Phenotype (%) [2]: 47% and 38%
- Population Mitochondria Different-Phenotype (%) [2]: 11% and 9%
- Population Mitotic Cells (%) [2]: 28% and 47%
- Population Normal (%) [2]: 100%
- Population Pyknosed Nuclei (%) [2]: 37% and 17%
- Population Tubulin-Different-Phenotype (%) [2]: 88% and 90%
- Population Apoptotic (%) [3]: 37% and 76%
- Population Fragmented Nuclei (%) [3]: 24% and 8%
- Population Healthy Nuclei (%) [3]: 48% and 78%
- Population Hoechst High Intensity Objects (%) [3]: 0%
- Population Mitochondria Different-Phenotype (%) [3]: 14% and 5%
- Population Mitotic Cells (%) [3]: 62% and 23%
- Population Normal (%) [3]: 100% and 99%
- Population Pyknosed Nuclei (%) [3]: 27% and 13%
- Population Tubulin-Different-Phenotype (%) [3]: 64% and 65%
- Population Apoptotic (%) [4]: 60% and 72%
- Population Fragmented Nuclei (%) [4]: 15% and 6%
- Population Healthy Nuclei (%) [4]: 46% and 70%
- Population Hoechst High Intensity Objects (%) [4]: 0%
- Population Membrane Permeable-Phenotype (%) [4]: 44% and 47%
- Population Mitotic Cells (%) [4]: 40% and 27%
- Population Normal (%) [4]: 100%
- Population Pyknosed Nuclei (%) [4]: 38% and 23%
- Population Tubulin-Different-Phenotype (%) [4]: 94% and 90%
- Population Apoptotic (%) [5]: 45% and 67%
- Population Healthy Nuclei (%) [5]: 48% and 83%
- Population Hoechst High Intensity Objects (%) [5]: 0%
- Population Membrane Permeable-Phenotype (%) [5]: 10% and 3%
- Population Mitochondria Different-Phenotype (%) [5]: 10% and 4%
- Population Mitotic Cells (%) [5]: 54% and 32%
- Population Normal (%) [5]: 100%
- Population Pyknosed Nuclei (%) [5]: 26% and 12%
- Population Tubulin-Different-Phenotype (%) [5]: 65% and 80%
- Population Apoptotic (%) [6]: 73% and 70%
- Population Fragmented Nuclei (%) [6]: 7% and 21%
- Population Healthy Nuclei (%) [6]: 63% and 32%
- Population Hoechst High Intensity Objects (%) [6]: 0%
- Population Membrane Permeable-Phenotype (%) [6]: 56% and 33%
- Population Mitochondria Different-Phenotype (%) [6]: 21% and 16%
- Population Mitotic Cells (%) [6]: 26% and 29%
- Population Normal (%) [6]: 99% and 100%
- Population Pyknosed Nuclei (%) [6]: 28% and 45%
- Population Tubulin-Different-Phenotype (%) [6]: 85% and 100%
